Results: ChEMBL document CHEMBL4371095, “Triazole-Based Inhibitors of the Wnt/β-Catenin Signaling Pathway Improve Glucose and Lipid Metabolisms in Diet-Induced Obese Mice” (J Med Chem, 2019)
Active and inactive are the calls of the source. The calls are words filed in the database; no cut-off is given here.

Tests used:
Axin-1 (Homo sapiens) = Axin-1 (Homo sapiens) (UniProt O15169); experiment: Stabilization of Axin1 in human HuH7 cells assessed as decrease in lipid accumulation at 5 uM after 36 hrs by nile red staining based fluorescence microscopic method; assay type: cell-based
Axin-1 (Homo sapiens), sequence (O15169 whole entry): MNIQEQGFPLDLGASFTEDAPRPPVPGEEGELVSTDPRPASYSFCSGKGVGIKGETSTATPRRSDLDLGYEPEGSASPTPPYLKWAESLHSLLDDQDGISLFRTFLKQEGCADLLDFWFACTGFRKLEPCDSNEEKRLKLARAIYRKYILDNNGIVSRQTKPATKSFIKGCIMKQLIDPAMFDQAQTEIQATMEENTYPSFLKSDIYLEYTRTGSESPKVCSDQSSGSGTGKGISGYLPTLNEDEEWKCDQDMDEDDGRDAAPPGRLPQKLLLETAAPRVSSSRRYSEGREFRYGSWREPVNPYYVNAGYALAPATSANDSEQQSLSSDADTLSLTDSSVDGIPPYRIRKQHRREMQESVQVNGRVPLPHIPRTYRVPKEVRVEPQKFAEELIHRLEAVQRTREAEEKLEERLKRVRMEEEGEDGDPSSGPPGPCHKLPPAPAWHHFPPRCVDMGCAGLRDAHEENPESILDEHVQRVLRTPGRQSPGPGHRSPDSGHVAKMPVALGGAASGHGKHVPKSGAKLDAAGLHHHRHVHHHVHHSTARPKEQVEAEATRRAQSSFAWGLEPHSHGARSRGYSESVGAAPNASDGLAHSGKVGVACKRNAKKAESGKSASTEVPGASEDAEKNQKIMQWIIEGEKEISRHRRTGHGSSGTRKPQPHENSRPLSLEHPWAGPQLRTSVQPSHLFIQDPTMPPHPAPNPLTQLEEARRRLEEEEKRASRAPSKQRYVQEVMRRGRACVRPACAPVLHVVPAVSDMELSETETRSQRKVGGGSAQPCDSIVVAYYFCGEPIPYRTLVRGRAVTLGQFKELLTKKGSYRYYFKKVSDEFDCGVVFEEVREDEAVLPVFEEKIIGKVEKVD
How it was run: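 Huh7 cells on collagen I-coated coverslips were treated with 5 μM compound for 36 h, then with 200 μM sodium oleate for a further 12–16 h. Cells were stained with 1 μM Nile red in HBSS for 10 min at 37 °C in the dark and imaged by fluorescence microscopy at 552/636 nm.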

[1] = Inhibition of Wnt3a activated Wnt/beta-catenin signaling (unknown origin) expressed in HEK293 cells harboring TCF/LEF-responsive luciferase preincubated with cells followed by Wnt3a addition and measured after 24 hrs by luciferase reporter gene assay; assay type: cell-based; conditions: Homo sapiens
How it was run: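 HEK293 cells stably carrying TOPFlash/GFP were plated at 2000/well in DMEM with 10% FBS and kept overnight at 37 °C. Compound was pin-transferred, then recombinant human Wnt-3a was added (200 ng/mL working stock). After 24 h at 37 °C, ONE-Glo luminescence was read after 30 min. IC50 is mean ± SE from three independent experiments.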

HEK293 [2] = experiment: Growth inhibition of HEK293 cells harboring Wnt after 24 hrs by CellTiter-Fluor assay; assay type: cell-based; conditions: human, hek293, 24 h
How it was run: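 HEK293 cells stably carrying the TOPFlash reporter were plated at 2000/well in DMEM with 10% FBS and incubated overnight. Compound was added with recombinant human Wnt-3a, then incubated 24 h at 37 °C. CellTiter-Fluor reagent was added and fluorescence read after 30 min at 37 °C.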

[3] = Oral bioavailability in mouse; assay type: ADME, organism-based; conditions: in vivo
HEK293 [4] = experiment: Growth inhibition of unstimulated HEK293 cells up to 100 uM after 72 hrs by CellTiter-Fluor assay; assay type: cell-based; conditions: human, hek293, 72 h
How it was run: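 Unstimulated HEK293 cells were plated at 3.5×10^5/well and grown for 24 h, then incubated with compound for 72 h. Viability was read with CellTiter-Fluor.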

HEK293 [5] = experiment: Inhibition of LiCl-activated Wnt/beta-catenin/Axin signaling (unknown origin) expressed in HEK293 cells assessed as degradation of beta-catenin by measuring decrease in beta-catenin protein expression after 24 hrs by Western blot method; assay type: cell-based; conditions: Homo sapiens
How it was run: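 HEK293 cells were treated with compound in the presence of lithium chloride for 24 h. Lysis buffer contained 10 mM HEPES, 100 μM EDTA, 10 mM KCl, 0.5% NP40 and inhibitors. Protein was quantified by BCA, resolved on 10% SDS-PAGE, and immunoblotted for β-catenin.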

SMILES | IC50 [1] [nM] | growth inhibition (GI) (HEK293 [2]) | further results
Oc1nc(-c2ccc(C(F)(F)F)cc2)nc2c1CSCC2 |  |  | Activity (Axin-1 (Homo sapiens)): Active
Cc1cccc(-n2nnc(C(=O)Nc3ccc4ccccc4n3)c2C)c1 | > 10000 | Non-Toxic | 
Cc1ccccc1-n1nnc(C(=O)Nc2ccc3cc(CN4CCSCC4)ccc3n2)c1C | 230 | Non-Toxic | 
Cc1ccccc1-n1nnc(C(=O)Nc2ccc3cc(CN4CCCCC4)ccc3n2)c1C | 1200 | Non-Toxic | 
Cc1cc(/C=C/c2ccc3cc(N(C)C)ccc3[n+]2C)c(C)n1-c1ccccc1 [PYRVINIUM] | 750 |  | bioavailability [3]: < 1%
Cc1c(C(=O)Nc2ccc3ccccc3n2)nnn1-c1ccccc1F | 1.2 | Non-Toxic | growth inhibition (GI) (HEK293 [4]): Toxic
Cc1c(C(=O)Nc2ccc3ccccc3n2)nnn1-c1ccccc1C(N)=O | > 10000 | Non-Toxic | 
Cc1ccccc1-n1nnc(C(=O)Nc2ccc3cc(CN4CCOCC4)ccc3n2)c1C | 1300 | Non-Toxic | 
CCc1c(C(=O)Nc2ccc3ccccc3n2)nnn1-c1ccccc1F | 4.7 | Non-Toxic | 
CC(=O)c1ccccc1-n1nnc(C(=O)Nc2ccc3ccccc3n2)c1C | 8800 | Non-Toxic | 
Cc1ccc(-n2nnc(C(=O)Nc3ccc4ccccc4n3)c2C)cc1 | > 10000 | Non-Toxic | 
Cc1c(C(=O)Nc2ccc3ccccc3n2)nnn1-c1ccccc1N1CCOCC1 | 1900 | Non-Toxic | 
Cc1c(C(=O)Nc2ccc3ccccc3n2)nnn1-c1ccccc1C#N | 34 | Non-Toxic | 
Cc1c(C(=O)Nc2ccc3ccccc3n2)nnn1-c1ccccc1-c1ccccc1 | 390 | Non-Toxic | 
Cc1c(C(=O)Nc2ccc3ccccc3n2)nnn1-c1cccc2ccccc12 | 5500 | Non-Toxic | inhibition (HEK293 [5]): inactive
Cc1ccccc1-n1nnc(C(=O)Nc2ccc3ccccc3c2)c1C | 4900 | Non-Toxic | 
COc1ccccc1-n1nnc(C(=O)Nc2ccc3ccccc3n2)c1C | 18 | Non-Toxic | 
Cc1c(C(=O)Nc2ccc3ccccc3n2)nnn1-c1ccccc1Br | 7.6 | Non-Toxic | 
Cc1cccc(-n2nnc(C(=O)Nc3ccc4ccccc4n3)c2C)c1C | 140 | Non-Toxic | 
Cc1ccccc1-n1nnc(C(=O)Nc2ccc3cc(Br)ccc3n2)c1C | 830 | Non-Toxic | 
CC(C)c1c(C(=O)Nc2ccc3ccccc3n2)nnn1-c1ccccc1F | 25 | Non-Toxic | 
Cc1ccc(-n2nnc(C(=O)Nc3ccc4ccccc4n3)c2C)c(C)c1 | 270 | Non-Toxic | 
